Compounds with a hit are over-represented: about 4.9% of the library has one in this group of screens.
APP 5'UTR act – APP 5'UTR luciferase reporter activation; SH-SY5Y APP 5'UTR luciferase reporter, luminescence; zero percent = DMSO vehicle wells; activation, % at 2 µM; hit rate 1% among 190,000;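 active = activation above a set limit, based on mean plus 3 SD of controls, cut at about 140% in these data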
STAT1 act – activators of IFN-gamma induced STAT1 signaling | NIH 3T3 STAT1-luciferase reporter, luminescence; 100% = IFN-gamma alone, no compound | activation (% of control), % at 5.5 µM | hit rate 2.6% among 200,000;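 active = activation above the screen-wide mean activation plus 3 SD, cut at about 130% in these data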
NF-kB expr up – raises NF-kB expression in human neuronal cells; NF-kB reporter expression; hits give high values; fold change at 12.5 µM; hit rate 1.6% among 190,000; AID 1239; in the data active = fold change above about 3.3
STAT3 act – activators of IL-6 induced STAT3 signaling; activation (% of control), % at 5.6 µM; hit rate 0.91% among 190,000; U3A cells, IL-6 STAT3-luciferase reporter, luminescence; 100% = signal with IL-6 EC80 alone; AID 871;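 active = activation above the screen-wide mean of compound activation plus 3 SD, cut at about 130% in these data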
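Material: human STAT1-deficient U3A cells with stable STAT3-luciferase reporter / Probe or stimulus: IL-6 stimulus at 33 ng/mL final / Schedule: 1 h compound pre-exposure, 6 h IL-6 stimulation, 37 °C / Technique: luminescence / Read-out basis: percent of IL-6-only median luminescence / Control set: IL-6-only high control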
STAT3 inh – STAT3 signaling inhibition. U3A cells, IL-6 STAT3-luciferase reporter, luminescence; host cell line lacks STAT1. inhibition, % at 5.5 µM. hit rate 0.89% among 190,000. AID 862;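 active = inhibition above the mean inhibition across all screened compounds plus 3 SD, cut at about 44% in these data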
STAT1 inh – inhibitors of IFN-gamma induced STAT1 signaling; hit rate 0.35% among 200,000; inhibition, % at 5.5 µM; AID 920; NIH 3T3 STAT1-luciferase reporter, luminescence;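 active = inhibition above a set limit, the mean inhibition across all tested compounds plus 3 SD, cut at about 34% in these data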
STAT1 act conf – confirmation of STAT1 signaling activators; shares compounds with STAT1 act; NIH 3T3 STAT1-luciferase reporter, IFN-gamma potentiation, luminescence; 100% = IFN-gamma EC80 alone, no compound; activation (% of control), % at 5.7 µM; hit rate 97% among 1,200; AID 1262;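 active = activation above a set limit carried over from the earlier primary STAT1 screen, cut at about 140% in these data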
NFkB act – counter-screen for STAT1 activators: NF-kappaB activation; activation (% of control), % at 5.7 µM; hit rate 43% among 1,200; AID 1306; HEK293T NF-kB luciferase reporter, TNF-alpha stimulated, luminescence; 100% = TNF-alpha with vehicle only; shares compounds with STAT1 act;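 active = activation above the mean of solvent-only control wells plus 3 SD, set per campaign, cut at about 130% in these data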;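 also: TNF-alpha given at a submaximal dose yielding about 80% of full reporter signal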
STAT3 act STAT1c – human STAT3 activation in STAT1 activator counter-screen. activation (% of control), % at 5.7 µM. shares compounds with STAT1 act. U3A cells STAT3-luciferase reporter, IL-6, luminescence; cells lack STAT1; 100 = IL-6 alone, no compound effect. hit rate 46% among 1,200;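 active = activation above the solvent-only control well mean plus 3 SD, set per plate batch, cut at about 110% in these data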;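 also: higher means more STAT3 reporter activation so hits are non-selective activators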
Hits are given with their value; n = inactive; x = no result given.

SMILES | APP 5'UTR act | STAT1 act | NF-kB expr up | STAT3 act | STAT3 inh | STAT1 inh | STAT1 act conf | NFkB act | STAT3 act STAT1c
C/C(=N\NC(=O)c1cccs1)c1ccc2c(c1)OCO2 | n | n | n | n | n | n | x | x | x
Cc1cc(C)c(C#N)c(SCC(=O)Nc2nnc(-c3ccccc3)s2)n1 | n | n | n | n | n | n | x | x | x
CCOC(=O)c1c(C)nc2sc3c(c2c1-c1ccc(OC)cc1)NC(c1ccc(OC)cc1)NC3=O (stereo not drawn) | n | n | n | n | n | n | x | x | x
Cc1nc(Nc2ccccc2)sc1-c1ccccc1 | 187.0 | 193.1 | 8.84 | n | n | n | 242.2 | n | n
C=CCn1c(C)cc(C2=NNC(=Nc3ccc(C)cc3)SC2)c1C | n | n | n | n | n | n | x | x | x
COc1ccc(NC(=O)CSc2ccccn2)cc1OC | n | n | n | n | n | n | x | x | x
CN(C)S(=O)(=O)c1cccc(C(=O)OCC(=O)Nc2sccc2C(N)=O)c1 | n | n | n | n | n | n | x | x | x
C=CCc1cc(OC)ccc1OCCOCCN1CCc2ccccc2C1 | n | n | n | n | n | n | x | x | x
CC(/C=C/c1ccc(OCc2ccccc2)cc1)=N\O | n | 157 | n | n | n | n | 177 | 134 | 112
COc1ccc2nc3oc(C(=O)N4CCCCC4)cc3cc2c1 | n | 179 | 6.4 | n | n | n | 206 | 136 | n
O=C(/C=C/c1cccc([N+](=O)[O-])c1)Nc1ccc(Cl)cn1 | n | n | n | n | n | n | x | x | x
COc1ccc(C(=O)O/N=C(/C)c2cccs2)cc1 | n | n | n | n | n | n | x | x | x
CC(C(=O)NCCc1ccc(F)cc1)N1CCN(Cc2ccccc2)CC1 (stereo not drawn) | n | n | n | n | n | n | x | x | x
O=C(O)C1=C[C@H](c2coc3ccccc3c2=O)C[C@H](OCc2ccc(CO)cc2)O1 | n | n | n | x | x | n | x | x | x
O=C(CCS(=O)(=O)c1ccccc1)Nc1ccc(-c2nc3ccccc3s2)cc1 | 170.3 | 164.8 | 7.21 | n | n | n | 239.9 | n | n
COc1ccc(Nc2nc(Cl)c(C=O)s2)cc1 | n | n | n | n | n | n | x | x | x
O=C(O)c1cc(N/N=C/C=C/c2ccccc2)ccc1Cl | 179 | 158 | 6.1 | n | n | n | 210 | 152 | 127
CCOc1ccc(N=c2scc(-c3ccccc3)n2CCO)cc1 | n | n | n | n | n | n | x | x | x
O=c1c2ccccc2nc(/C=C/c2ccc([N+](=O)[O-])o2)n1CCCO | n | 151.4 | n | n | n | n | 167.4 | 157.1 | n
Cc1cc(C)nc(SCc2csc(-c3ccccc3)n2)n1 | 146 | 169 | 4.5 | n | n | n | 187 | n | n
Cc1ccc2nc(-c3ccc(NC(=O)CN(c4ccccc4C)S(C)(=O)=O)cc3)sc2c1 | 195.3 | 152.8 | 3.85 | n | n | n | 218.2 | n | n
Cn1c(C(=O)Nc2ccc3c(c2)OCO3)cc2sccc21 | 153 | 193 | 8.9 | n | n | n | 210 | 147 | 142
COCCn1cnc2c1c(=O)n(CC(=O)OCC(=O)NCC(F)(F)F)c(=O)n2Cc1ccccc1 | n | n | n | n | n | n | x | x | x
O=C(Nc1ncc(Cc2ccccc2)s1)C1COc2ccccc2O1 (stereo not drawn) | 164 | 184 | n | n | n | n | 192 | n | 114
CN(c1ccccc1)S(=O)(=O)c1cc(C(=O)OCC(N)=O)ccc1Cl | n | n | n | n | n | n | x | x | x
SMILES | APP 5'UTR act | STAT1 act | NF-kB expr up | STAT3 act | STAT3 inh | STAT1 inh | STAT1 act conf | NFkB act | STAT3 act STAT1c
CCCCC(=O)Nc1ccc(C(=O)N(CC)c2ccccc2C)cc1 | n | n | n | n | n | n | x | x | x
Clc1ccc(-c2cn3cc(Br)ccc3n2)cc1Cl | 201 | 165 | 7.2 | n | n | n | 222 | n | 122
N#C/C(=C/Nc1ccccc1)c1ccsc1 | n | n | n | n | n | n | x | x | x
CCc1ccc(NC(=O)c2cc(-c3ccc(OC)cc3)on2)cc1 | n | n | n | n | n | n | x | x | x
CC(=O)c1c(C(=O)O)[nH]c(C(=O)O)c1C | n | n | n | n | n | n | x | x | x
Cc1c(C(=O)N2CCN(c3ccc(F)cc3)CC2)sc2nc(-c3ccccc3)cn12 | n | n | n | n | n | n | x | x | x
O=C(/C=C/c1ccco1)Nc1cccc2cccnc12 | n | n | n | n | n | n | x | x | x
O=C(CCCc1ccccc1)Nc1ccc2c(c1)OCCO2 | 203 | 151 | 8 | n | n | n | 162 | n | 119
N/C(=N\OC(=O)COc1ccc(Br)cc1Cl)c1ccncc1 | 140 | 178 | 4.4 | n | n | n | 193 | 144 | 118
O=C(/C(C=Nc1ccc(F)cc1)=C(/O)c1ccco1)C(F)(F)F | n | 151 | 3.4 | n | n | n | 162 | n | n
O=C(/C=C/c1ccccc1)NC(=S)Nc1ccc(CN2CCOCC2)cc1 | n | n | n | n | n | n | x | x | x
OCc1cn(-c2ccccc2)nc1-c1cc2ccccc2o1 | n | 167.3 | 9.68 | n | n | n | 212.8 | 138.6 | n
Cc1nn(C(=O)c2cccs2)c(N)c1-c1ccccc1 | n | 162 | 3.4 | n | n | n | 183 | 137 | n
Cc1cccn2c1nc(=S)n2C(=O)c1ccco1 | 147 | 208 | n | n | n | n | 256 | 176 | 135
O=C(NC(=S)Nc1ccccn1)c1ccc([N+](=O)[O-])cc1 | n | 182 | n | n | n | n | 191 | n | n
C/C(=C\C(=S)Nc1ccccc1)Nc1ccc2ccccc2c1 | n | n | n | n | n | n | x | x | x
NCCc1nc(-c2ccccc2)cs1 | n | n | n | n | n | n | x | x | x
CCc1cc(CNC(=O)CCc2nnc(CCCc3ccccc3)o2)on1 | n | 158 | 3.4 | n | n | n | 168 | n | 115
Cc1ccc(N/C=C2/Sc3ccccc3NC2=O)cc1 | n | 168.4 | n | n | n | n | 192.1 | 134.6 | n
CCN(CC)CC(C)OC(=O)c1ccccc1Cl (stereo not drawn) | n | n | n | n | n | n | x | x | x
COC(=O)CSc1nc2cc3c(cc2cc1C#N)OCO3 | 170 | 155 | 6.8 | n | n | n | 265 | 147 | 117
CCn1c(C)c(C(C)=O)c(N2CCN(C(=O)c3ccco3)CC2)nc1=S | n | n | n | n | n | n | x | x | x
Nc1cccc(C(=O)OCC(=O)c2ccccc2)c1 | n | 181 | n | n | n | n | 181 | n | 117

Assay outcomes (PubChem BioAssay)
